# Results reported in ChEMBL document CHEMBL1275561, “In vitro activities of doripenem, a new broad-spectrum carbapenem, against recently collected clinical anaerobic isolates, with emphasis on the Bacteroides fragilis group” (2008).
# What was measured:
# Format in all cases: functional
# [1] = system: Clostridioides difficile; assay: Antimicrobial activity against Clostridium difficile by agar dilution method
# [2] = system: Clostridium perfringens; assay: Antimicrobial activity against Clostridium perfringens by agar dilution method
# [3] = system: [Clostridium] innocuum; assay: Antimicrobial activity against Clostridium innocuum by agar dilution method
# [4] = system: [Clostridium] innocuum; assay: Antimicrobial activity against Clostridium innocuum assessed as resistant isolates by agar dilution method; settings: pooled result: one value given for 4 cell lines, strains, targets or settings
# [5] = system: Clostridium paraputrificum; assay: Antimicrobial activity against Clostridium paraputrificum by agar dilution method
# [6] = system: Clostridium subterminale; assay: Antimicrobial activity against Clostridium subterminale by agar dilution method
# [7] = system: Clostridium tertium; assay: Antimicrobial activity against Clostridium tertium by agar dilution method
# [8] = system: Finegoldia magna; assay: Antimicrobial activity against Finegoldia magna by agar dilution method
# In short: (§1)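 Gram-positive anaerobes were tested by CLSI agar dilution on brucella agar enriched with 5% lysed defibrinated sheep blood and 1 μg/ml vitamin K1. Inoculum was log-phase growth at 0.5 McFarland, about 10^5 CFU/spot by replicator. Incubation was anaerobic, 37°C, 48 h. MIC was the lowest concentration with a marked growth change versus the drug-free plate. Eubacterium lentum ATCC 43055 was the control, and tests were repeated if it fell outside the CLSI range.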
# [9] = system: Finegoldia magna; assay: Antimicrobial activity against Finegoldia magna assessed as resistant isolates by agar dilution method
# In short: (§2)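 Agar dilution following CLSI on brucella agar with 5% lysed defibrinated sheep blood and 1 μg/ml vitamin K1, plates made on test day. Log-phase cells at 0.5 McFarland, about 10^5 CFU/spot by Steers replicator, 48 h anaerobic at 37°C. MIC read as the lowest concentration causing a marked growth change versus control. Resistance counted by CLSI anaerobe breakpoints. Eubacterium lentum ATCC 43055 served as control.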
# [10] = system: Peptoniphilus asaccharolyticus; assay: Antimicrobial activity against Peptoniphilus asaccharolyticus by agar dilution method; in short: as §1
# [11] = system: Peptoniphilus asaccharolyticus; assay: Antimicrobial activity against Peptoniphilus asaccharolyticus assessed as resistant isolates by agar dilution method; settings: pooled result: one value given for 4 cell lines, strains, targets or settings; in short: as §2
# [12] = system: Parvimonas micra; assay: Antimicrobial activity against Micromonas micros by agar dilution method; in short: as §1
# [13] = system: Anaerococcus prevotii; assay: Antimicrobial activity against Anaerococcus prevotii by agar dilution method; in short: as §1
# [14] = system: Peptostreptococcus sp.; assay: Antimicrobial activity against Peptostreptococcus sp. by agar dilution method
# In short: (§3)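 Log-phase isolates were adjusted to 0.5 McFarland, and about 10^5 CFU/spot was delivered by Steers replicator. Plates were incubated anaerobically at 37°C for 48 h. MIC was the lowest concentration giving a marked growth change versus the control plate. Eubacterium lentum ATCC 43055 was the QC strain, with repeats when out of range.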
# [15] = system: Cutibacterium acnes; assay: Antimicrobial activity against Propionibacterium acnes by agar dilution method; in short: as §3
# [16] = system: Cutibacterium acnes; assay: Antimicrobial activity against Propionibacterium acnes assessed as resistant isolates by agar dilution method; in short: as §2
# [17] = system: Propionibacterium; assay: Antimicrobial activity against Propionibacterium sp. by agar dilution method; in short: as §3
# [18] = system: Propionibacterium; assay: Antimicrobial activity against Propionibacterium sp. assessed as resistant isolates by agar dilution method; in short: as §2
SMILES,MIC [1] [µg/mL],MIC50 [2] [µg/mL],MIC90 [2] [µg/mL],MIC50 [3] [µg/mL],MIC90 [3] [µg/mL],Activity [4] [%],MIC50 [5] [µg/mL],MIC90 [5] [µg/mL],MIC50 [6] [µg/mL],MIC90 [6] [µg/mL],MIC50 [7] [µg/mL],MIC90 [7] [µg/mL],MIC [8] [µg/mL],MIC50 [8] [µg/mL],MIC90 [8] [µg/mL],Activity [9] [%],MIC50 [10] [µg/mL],MIC90 [10] [µg/mL],Activity [11] [%],MIC50 [12] [µg/mL],further results
Cc1ncc([N+](=O)[O-])n1CCO [METRONIDAZOLE],0.5,2,4,2,2,5.6,2,2,2,2,2,2,0.5,0.5,0.5,0,1,32,34.1,1,MIC90 [12]: 32 µg/mL; MIC50 [13]: 1 µg/mL; MIC90 [13]: 32 µg/mL; MIC50 [14]: 1 µg/mL; MIC90 [14]: 32 µg/mL; MIC50 [15]: 32 µg/mL; MIC90 [15]: 32 µg/mL; Activity [16]: 94.4%; MIC50 [17]: 32 µg/mL; MIC90 [17]: 32 µg/mL; Activity [18]: 92.3%
CC(=O)NC[C@H]1CN(c2ccc(N3CCOCC3)c(F)c2)C(=O)O1 [LINEZOLID],1,2,4,4,8,11,4,8,4,8,4,8,2,2,2,0,1,2,0,1,MIC [2]: 2 µg/mL; MIC90 [12]: 2 µg/mL; MIC50 [13]: 1 µg/mL; MIC90 [13]: 2 µg/mL; MIC50 [14]: 1 µg/mL; MIC90 [14]: 2 µg/mL; MIC [15]: 0.5 µg/mL; MIC50 [15]: 0.5 µg/mL; MIC90 [15]: 1 µg/mL; Activity [16]: 0%; MIC [17]: 0.5 µg/mL; MIC50 [17]: 0.5 µg/mL; MIC90 [17]: 0.5 µg/mL; Activity [18]: 0%
